Only some compounds are listed: those with a hit (about 2.4% of all), similar ones and a draw of the others.
IMP-1 inh-1: IMP-1 metallo-beta-lactamase inhibitors, primary screen, biochemical, epi-absorbance readout, Pseudomonas aeruginosa enzyme | metallo-beta-lactamase IMP-1 (Pseudomonas aeruginosa) | purified IMP-1, nitrocefin hydrolysis, epi-absorbance fluorescence | inhibition, % at 5.6 µM | actives 0.45% (n = 290,000) | AID 1556, 2009;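 active means inhibition above the mean plus 3 SD of all compounds in the same screening run, cut at about 4.5% in these data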;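 further: 0% = IMP-1 with DMSO and 100% = DMSO wells lacking enzyme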
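System: Purified IMP-1 | Read-out basis: Percent enzyme inhibition | Controls: IMP-1 with DMSO as 0%, enzyme-free DMSO as 100% | Replicates: One well per compound | Doses: 5.6 µM nominal single concentration | Detection: Epi-absorbance fluorescence, 480 nm excitation, 530 nm emission | Incubation: 25 °C, 15 min preincubation, 25 min reaction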
PfM18AAP inh: PfM18AAP inhibitors, malaria aminopeptidase, primary screen, biochemical, QFRET, recombinant enzyme; inhibition, % at 7.35 µM; H-Glu-NHMec fluorogenic cleavage; actives 1.2% (n = 290,000); M18 aspartyl aminopeptidase (Plasmodium falciparum 3D7);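 active means inhibition above the campaign mean inhibition over all tested compounds plus 3 SD, cut at about 28% in these data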;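 further: 0% = plate median of test compound wells and 100% = 2 mM ZnCl2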
HGIII-sPLA2 inh: human group III sPLA2 inhibitors, primary screen, biochemical, QFRET, BODIPY PC-A2 liposome substrate | Group 3 secretory phospholipase A2 (Homo sapiens), Q9NZ20 | QFRET BODIPY PC-A2 liposome hydrolysis, fluorescence | actives 0.56% (n = 370,000) | inhibition, % at 12.2 µM;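 active means inhibition above mean plus 3 SD of compounds lying within the high and low control bounds, cut at about 19% in these data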;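 further: 0% = median of test compound wells and 100% = no enzyme DMSO wells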
Target sequence (Q9NZ20 whole entry, looked up): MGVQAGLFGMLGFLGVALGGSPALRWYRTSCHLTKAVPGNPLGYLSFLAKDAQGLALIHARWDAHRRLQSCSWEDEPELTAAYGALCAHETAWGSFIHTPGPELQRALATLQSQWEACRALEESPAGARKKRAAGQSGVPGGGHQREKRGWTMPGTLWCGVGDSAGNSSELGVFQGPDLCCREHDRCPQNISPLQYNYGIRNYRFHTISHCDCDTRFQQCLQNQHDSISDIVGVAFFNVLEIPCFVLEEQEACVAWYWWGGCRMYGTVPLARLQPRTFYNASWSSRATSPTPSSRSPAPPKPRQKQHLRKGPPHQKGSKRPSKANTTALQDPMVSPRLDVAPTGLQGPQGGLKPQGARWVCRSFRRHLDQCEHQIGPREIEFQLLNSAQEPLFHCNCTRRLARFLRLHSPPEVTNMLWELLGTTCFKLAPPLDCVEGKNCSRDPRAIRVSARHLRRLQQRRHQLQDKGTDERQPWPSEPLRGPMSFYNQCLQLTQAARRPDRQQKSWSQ
VIM-2 inh: VIM-2 metallo-beta-lactamase inhibitors, primary screen, biochemical, epi-absorbance readout, Pseudomonas aeruginosa enzyme; purified VIM-2, nitrocefin hydrolysis, epi-absorbance fluorescence; inhibition, % at 5.6 µM; actives 0.89% (n = 290,000); AID 1527, 2009;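 active means inhibition above the mean of all tested compounds plus 3 SD, cutoff set per screening run, cut at about 7.5% in these data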;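 further: red hydrolysis product quenches plate fluorescence so inhibitors raise well fluorescence; 0% = enzyme with DMSO and 100% = DMSO without enzyme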
IMP-1 inh-2: IMP-1 metallo-beta-lactamase inhibitors, confirmation, selectivity assay for selective VIM-2 inhibitor project, biochemical, epi-absorbance readout, triplicate; shares compounds with VIM-2 inh; purified IMP-1, nitrocefin hydrolysis, epi-absorbance fluorescence; inhibition, % at 5.6 µM; 1,300 tested, under 10 active; call rule not given here;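 further: 0% = enzyme with vehicle and 100% = vehicle without enzyme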
VIM-2 FRET inh: VIM-2 inhibitors in FRET format, confirmation, artefact control for selective VIM-2 inhibitor project, biochemical, epi-absorbance artifact exclusion; shares compounds with VIM-2 inh; purified VIM-2, CCF2 FRET substrate hydrolysis; inhibition, % at 5.6 µM; actives 23% (n = 1,300); AID 1857, 2009;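 active means inhibition above the mean of all tested compounds plus 3 SD, cut at about 19% in these data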;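 further: 0% = VIM-2 plus DMSO and 100% = no enzyme wells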
TEM-1 inh: TEM-1 serine beta-lactamase inhibitors, counter-screen for VIM-2 inhibitor project, biochemical, epi-absorbance, HTS | Purified TEM-1, nitrocefin hydrolysis, epi-absorbance fluorescence | actives 3% (n = 1,300) | shares compounds with VIM-2 inh | inhibition, % at 5.6 µM;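 active means inhibition above that campaign's mean inhibition plus 3 SD, cut at about 0.46% in these data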;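 further: 0% = TEM-1 with DMSO and 100% = TEM-1 with 100 µM potassium clavulanate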
Target sequence (P62593 whole entry, looked up): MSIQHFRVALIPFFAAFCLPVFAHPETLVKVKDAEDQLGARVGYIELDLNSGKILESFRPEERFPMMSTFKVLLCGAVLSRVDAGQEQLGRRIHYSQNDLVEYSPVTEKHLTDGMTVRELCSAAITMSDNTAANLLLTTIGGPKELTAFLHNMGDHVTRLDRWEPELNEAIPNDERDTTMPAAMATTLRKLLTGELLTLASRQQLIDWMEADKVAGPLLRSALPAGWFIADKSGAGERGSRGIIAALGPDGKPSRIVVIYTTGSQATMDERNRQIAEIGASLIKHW
VIM-2 inh conf: VIM-2 metallo-beta-lactamase inhibitors, confirmation, biochemical, epi-absorbance, hits shared with IMP-1 screen; shares compounds with VIM-2 inh; inhibition, % at 5.6 µM; purified VIM-2, nitrocefin hydrolysis; actives 96% (n = 1,300);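 active means inhibition of the VIM-2 beta-lactamase enzyme above about 11% from the earlier first-round screen, limit read from the data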;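 further: 0% = VIM-2 with DMSO and 100% = buffer wells without enzyme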
The depositor's hits bear a star; nt = not tested or not shown.

SMILES | IMP-1 inh-1 | PfM18AAP inh | HGIII-sPLA2 inh | VIM-2 inh | IMP-1 inh-2 | VIM-2 FRET inh | TEM-1 inh | VIM-2 inh conf
COC(=O)c1c(NC(=O)c2ccco2)sc(C(=O)N2CCCC2)c1C | -2 | 0 | 7 | 0 | nt | nt | nt | nt
CN1CCN(c2ccc(NC(=O)c3ccc(Br)o3)cc2)CC1 | -2 | 2 | 1 | 14* | -3 | 3 | -6 | 31*
Cn1c(-c2sccc2OCc2ccc(Cl)cc2Cl)n[nH]c1=S | -4 | 13 | 4 | 34* | -3 | 62* | -8 | 43*
CC1CCC2(CCC(=O)N2CCCOC(=O)c2ccccc2)CC1 (stereo not given) | nt | nt | 6 | nt | nt | nt | nt | nt
CCOC(=O)c1cnc2ccc(C(=O)OC)cc2c1NCCCN1CCOCC1 | 1 | -10 | 0 | 70* | -4 | -3 | -6 | 82*
C[C@H]1[C@H](N)CC[C@@]23CCCN2C(=O)CCC[C@@H]13 | nt | nt | 2 | nt | nt | nt | nt | nt
O=C(NNC(=S)NC(=O)c1ccccc1[N+](=O)[O-])c1ccc(Cl)cc1Cl | -1 | -5 | 14 | -2 | nt | nt | nt | nt
Oc1ccc(-c2n[nH]c(=S)n2-c2ccc3c(c2)OCCO3)cc1 | -1 | 18 | -4 | 14* | -2 | 33* | -8 | 20*
CCCc1cc(=O)oc2c(C)c(OCC(=O)NCCCn3ccnc3)ccc12 | -1 | 3 | -8 | 16* | -2 | -12 | -5 | 27*
Oc1ccccc1/C=N/n1c(-c2ccccc2)n[nH]c1=S | -3 | 26 | 8 | 1 | nt | nt | nt | nt
COC(=O)[C@]12CCCCC=C1N(Cc1ccc(OC)cc1)C(=O)[C@@H]2CC(=O)NCc1cccc(C(F)(F)F)c1 | nt | nt | -23 | nt | nt | nt | nt | nt
COc1ccc(/C=C2\CCCc3c2nc2ccccc2c3C(=O)OCC(=O)c2c(N)n(C)c(=O)n(C)c2=O)cc1 | 0 | 19 | nt | 14* | -3 | 3 | -6 | 6
CCOC(=O)c1cnc(-n2nc(C)cc2C)nc1Nc1ccc(C)cc1 | -3 | 0 | 5 | 1 | nt | nt | nt | nt
COc1ccc(CNC(=O)C2CCC(=O)N(C3CCCCCC3)C2)c(OC)c1 (stereo not given) | nt | nt | 5 | nt | nt | nt | nt | nt
COc1ccc(-c2nnn3c2Cn2c4ccccc4c(=O)n2[C@@H](C)C3)cc1 | nt | nt | -4 | nt | nt | nt | nt | nt
COc1cccc(C(=O)N2CCC(Oc3cccnc3)CC2)c1 | nt | nt | -1 | nt | nt | nt | nt | nt
CCOC(=O)c1cnc2ccc(OCC)cc2c1NCCCN1CCOCC1 | -4 | -1 | -2 | 32* | -3 | -3 | -6 | 45*
COc1ccccc1-c1n[nH]c(=S)n1Cc1ccccc1 | -2 | 17 | 16 | 25* | -3 | 52* | -9 | 34*
CCS(=O)(=O)Nc1ccc2c(c1)C(=O)N(C)[C@@H]1CC[C@H](CC(=O)OC)O[C@H]1CO2 | nt | nt | 4 | nt | nt | nt | nt | nt
CCC1(C2C=COC=C2)NC(=O)NC1=O (stereo not given) | nt | nt | 1 | nt | nt | nt | nt | nt
Cc1cc(C)n(Cc2ccc(C(=O)N/N=C/c3ccc(-c4ccc([N+](=O)[O-])cc4)o3)o2)n1 | -4 | 13 | 2 | 42* | -1 | 1 | 13* | 14*
C=CCn1c(=N)c(C(=O)OCC)cc2c(=O)n3cccc(C)c3nc21 | -3 | 3 | nt | 13* | -3 | -44 | -5 | 26*
Cn1ncc(Br)c1C(=O)NC1CCCCCCC1 | -1 | 0 | 8 | -2 | nt | nt | nt | nt
O=C(COc1ccc2c3c(c(=O)oc2c1)CCC3)NCc1cccnc1 | -3 | 4 | 0 | 17* | -3 | -1 | -6 | 27*
CN(C)CCNC(=O)c1csc(Nc2cccc3ccccc23)n1 | -2 | 11 | -10 | 13* | -2 | -1 | -3 | 22*
SMILES | IMP-1 inh-1 | PfM18AAP inh | HGIII-sPLA2 inh | VIM-2 inh | IMP-1 inh-2 | VIM-2 FRET inh | TEM-1 inh | VIM-2 inh conf
CCN1CCN(c2ccc(NC(=O)c3cc(OC)c(OC)c(OC)c3)cc2)CC1 | -4 | -12 | 0 | 24* | -4 | -2 | -5 | 38*
CN1CCCC1CCNc1ccc2oc3ccccc3c(=O)c2c1 (stereo not given) | 2 | 0 | 8 | 16* | -2 | -2 | -5 | 18*
CCc1n[nH]c(=S)n1/N=C/c1ccc(NC(C)=O)cc1 | -3 | 15 | 2 | 23* | -4 | 61* | -7 | 46*
COc1ccccc1NS(=O)(=O)c1ccc2[nH]c(=O)[nH]c2c1 | -4 | -1 | 1 | -2 | nt | nt | nt | nt
CCOC(=O)c1c(C)n(C)c2ccc(OCC(O)CN3CCN(C)CC3)cc12 (stereo not given) | 3 | 8 | 1 | 69* | -3 | 4 | -6 | 75*
CC(Oc1ccc2c(c1)oc(=O)c1ccccc12)C(=O)NCCN1CCOCC1 (stereo not given) | 3 | 0 | 4 | 14* | -3 | -1 | -7 | 23*
Cc1cc(C)c(N2C(=O)CC(Sc3ccccc3N)C2=O)c(C)c1 (stereo not given) | nt | nt | -4 | nt | nt | nt | nt | nt
COc1cc(/C=N/NC(=O)NC23CC4CC(CC(C4)C2)C3)ccc1O | -2 | 9 | -17 | 0 | nt | nt | nt | nt
Cc1cc(=O)oc2c(C)c(OCC(=O)NC3CCN(Cc4ccccc4)CC3)ccc12 | -1 | 5 | -14 | 13* | -2 | -2 | -8 | 21*
Cc1ccc(S(=O)(=O)Oc2ccccc2-c2ccccc2)cc1 | nt | nt | -12 | nt | nt | nt | nt | nt
Cc1cc(C)n2nc(SCC(=O)Nc3ccc(F)c(F)c3F)nc2n1 | nt | nt | 6 | nt | nt | nt | nt | nt
O=C(O)Cn1c2c(c3ccccc31)CSc1ccc(Cl)cc1-2 | 2 | 3 | -3 | 15* | 0 | 12 | -4 | 20*
COCCNC(=O)C1CCCN(C(=O)c2sccc2C)CC1 (stereo not given) | nt | nt | 0 | nt | nt | nt | nt | nt
Cc1nc(C)c(/C(O)=C/c2nc3ccccc3oc2=O)s1 | -4 | 16 | 6 | 19* | -2 | 11 | -6 | 2
O=C1C(O)CCN1Cc1ccccc1 (stereo not given) | nt | nt | -3 | nt | nt | nt | nt | nt
COCCCNC(=O)c1ccc(Cn2c(=O)c3ccccc3n(Cc3ccc(C(C)C)cc3)c2=O)cc1 | nt | nt | 5 | nt | nt | nt | nt | nt
COc1ccccc1Nc1nnc(SCc2cc(=O)n3ccsc3n2)s1 | 1 | 19 | 2 | 13* | 1 | 14 | 3.0* | 12*
O=C(Nc1ccc(-n2ccnc2P(=O)(O)c2ccccc2)cc1)c1ccccc1Cl | -3 | 9 | 4 | 15* | -4 | 29* | -5 | 21*
Cn1c(N)c(C(=O)COC(=O)c2cc(C3CC3)nc3ccccc23)c(=O)n(C)c1=O | -3 | 2 | 5 | 13* | -2 | 9 | -7 | 63*
